Reference: ChEMBL document CHEMBL2346663 (J Med Chem, 2013)

Key:
[1] = biological target: Sodium-dependent serotonin transporter (Homo sapiens, UniProt P31645); assay: Inhibition of serotonin reuptake at human SERT expressed in HEK293 cells coexpressing macrophage scavenger receptor; format: cell-based
In short: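 HEK-293 MSR cells grown in DMEM with 10% FCS, penicillin/streptomycin and 6 µg/mL Geneticin at 37 °C and 5% CO2. Cells transfected with a pcDNA3.1 human SERT plasmid and assayed for [3H]5-HT uptake.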

Myeloperoxidase [2] = biological target: T1, Myeloperoxidase (Homo sapiens, UniProt P05164); assay: Inhibition of human recombinant MPO-mediated LDL oxidation after 5 mins by ELISA
T1 sequence (P05164 whole entry): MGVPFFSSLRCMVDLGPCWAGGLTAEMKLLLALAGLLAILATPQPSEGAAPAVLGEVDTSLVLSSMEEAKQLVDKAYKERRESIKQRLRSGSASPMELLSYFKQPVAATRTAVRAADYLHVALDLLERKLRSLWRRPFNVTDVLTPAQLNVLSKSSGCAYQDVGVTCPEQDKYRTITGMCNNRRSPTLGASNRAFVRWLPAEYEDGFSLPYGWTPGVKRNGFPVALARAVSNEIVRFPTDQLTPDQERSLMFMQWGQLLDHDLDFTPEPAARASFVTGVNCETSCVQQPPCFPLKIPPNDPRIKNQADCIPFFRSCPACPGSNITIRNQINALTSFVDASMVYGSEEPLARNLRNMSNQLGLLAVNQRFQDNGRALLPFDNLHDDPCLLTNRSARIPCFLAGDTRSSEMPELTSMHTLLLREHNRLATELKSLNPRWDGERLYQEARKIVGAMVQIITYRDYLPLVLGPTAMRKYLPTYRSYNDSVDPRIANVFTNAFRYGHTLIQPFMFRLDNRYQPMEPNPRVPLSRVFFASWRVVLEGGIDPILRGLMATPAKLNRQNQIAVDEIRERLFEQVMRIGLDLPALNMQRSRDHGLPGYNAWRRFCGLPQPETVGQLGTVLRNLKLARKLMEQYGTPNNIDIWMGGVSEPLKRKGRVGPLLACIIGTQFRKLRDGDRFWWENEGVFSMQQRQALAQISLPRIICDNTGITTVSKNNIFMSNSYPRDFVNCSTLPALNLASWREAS
In short: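 Recombinant MPO (1 µg/mL) with human plasma LDL (1000 µg/mL; ultracentrifuged fraction 1.019–1.067 g/mL, desalted in PBS) in PBS pH 7.2 with 4 mM HCl and test compound at several concentrations. Reaction started with 100 µM H2O2 at 37 °C and stopped after 5 min on ice. Oxidized LDL read by ELISA: 200 ng/well LDL coated, Mab AG9 antibody, alkaline phosphatase anti-mouse IgG, p-nitrophenyl phosphate, A405 corrected at 655 nm.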

Myeloperoxidase [3] = biological target: T1, Myeloperoxidase; assay: Inhibition of human recombinant MPO-mediated taurine chlorination after 5 mins by microplate assay; format: single protein
In short: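 Recombinant MPO (40 nM) in 10 mM phosphate pH 7.4 with 300 mM NaCl and 15 mM taurine, inhibitor up to 20 µM, 37 °C. Started with H2O2 (100 µM), stopped after 5 min with catalase. Taurine chloramine measured with thionitrobenzoic acid at 412 nm. IC50 taken from the absorbance–concentration curve; no H2O2 set as 100% inhibition, no inhibitor as 0%.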

Homo sapiens = species: Homo sapiens; assay: Selectivity ratio of Ki for human SERT to IC50 for human recombinant MPO-mediated LDL oxidation
In short: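 Ratio of two measured values. Recombinant human MPO (1 µg/mL) oxidised LDL (1000 µg/mL) in PBS pH 7.2 with 4 mM HCl and 100 µM H2O2 at 37 °C for 5 min. Oxidised LDL was detected by ELISA with Mab AG9 at 405 nm to give the IC50. hSERT was transiently expressed in HEK-293 MSR cells and assayed by [3H]5-HT uptake.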

Rattus norvegicus [4] = assay: Toxicity in Wistar Han rat assessed as occurrence of piloerection at 100 mg/kg, ip after 48 hrs; format: organism-based; parameters: dose 100 mg/kg, route intraperitoneal; settings: in vivo
In short: (§1)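 Male Wistar Han rats (~285 g), 3 per group, given one i.p. dose in 2 ml alcohol/water 1:3 (v/v); vehicle-only controls. Doses were 10 or 100 mg/kg, or 1, 10 or 100 mg/kg, depending on the compound. Clinical signs recorded daily. Rats killed by exsanguination after 4 days, with gross organ examination at necropsy.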

Rattus norvegicus [5] = assay: Toxicity in Wistar Han rat assessed as mortality at 10 to 100 mg/kg, ip after 4 days; format: organism-based; parameters: dose 10-100 mg/kg, route intraperitoneal; settings: in vivo, 96 h
Rattus norvegicus [6] = assay: Toxicity in Wistar Han rat assessed as paralysis of hind limbs at 100 mg/kg, ip after 48 hrs; format: organism-based, Hindlimb; parameters: dose 100 mg/kg, route intraperitoneal; settings: in vivo; in short: as §1
Rattus norvegicus [7] = assay: Toxicity in Wistar Han rat assessed as occurrence of macroscopic liver lesions at 100 mg/kg, ip by necropsic analysis; format: organism-based; parameters: dose 100 mg/kg, route intraperitoneal; settings: in vivo; in short: as §1
Rattus norvegicus [8] = assay: Toxicity in Wistar Han rat at 10 mg/kg, ip; format: organism-based; parameters: dose 10 mg/kg, route intraperitoneal; settings: in vivo; in short: as §1
Rattus norvegicus [9] = assay: Toxicity in Wistar Han rat at 1 to 10 mg/kg, ip; format: organism-based; parameters: dose 1-10 mg/kg, route intraperitoneal; settings: in vivo
In short: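 Male Wistar Han rats (~285 g), 3 per group, received a single i.p. injection of 1 or 10 mg/kg in alcohol/water 1:3 (v/v), with vehicle controls. Physical and clinical signs were recorded daily for 4 days, followed by exsanguination and gross necropsy.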

Rattus norvegicus [10] = assay: Toxicity in Wistar Han rat assessed as mortality at 1 to 100 mg/kg, ip; format: organism-based; parameters: dose 1-100 mg/kg, route intraperitoneal; settings: in vivo
Rattus norvegicus [11] = assay: Toxicity in Wistar Han rat assessed as prostarted posture at 100 mg/kg, ip after 24 hrs; format: organism-based; parameters: dose 100 mg/kg, route intraperitoneal; settings: in vivo; in short: as §1
Rattus norvegicus [12] = assay: Toxicity in Wistar Han rat assessed as macroscopic kidney lesions at 1 to 100 mg/kg, ip by necropsic analysis; format: organism-based; parameters: dose 1-100 mg/kg, route intraperitoneal; settings: in vivo
In short: (§2)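 Male Wistar Han rats (~285 g), 3 per group, received a single i.p. dose of 1, 10 or 100 mg/kg in alcohol/water 1:3 (v/v), with vehicle controls. Clinical signs were recorded daily. After 4 days, rats were killed by exsanguination, and liver, kidney, heart and muscle were examined grossly at necropsy.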

Rattus norvegicus [13] = assay: Toxicity in Wistar Han rat assessed as occurrence of piloerection at 100 mg/kg, ip after 24 hrs; format: organism-based; parameters: dose 100 mg/kg, route intraperitoneal; settings: in vivo; in short: as §1
Rattus norvegicus [14] = assay: Toxicity in Wistar Han rat assessed as macroscopic heart lesions at 1 to 100 mg/kg, ip by necropsic analysis; format: organism-based; parameters: dose 1-100 mg/kg, route intraperitoneal; settings: in vivo; in short: as §2
Rattus norvegicus [15] = assay: Toxicity in Wistar Han rat assessed as macroscopic muscle lesions at 1 to 100 mg/kg, ip by necropsic analysis; format: organism-based, Muscle tissue; parameters: dose 1-100 mg/kg, route intraperitoneal; settings: in vivo; in short: as §2
Rattus norvegicus [16] = assay: Toxicity in Wistar Han rat assessed as macroscopic liver lesions at 1 to 100 mg/kg, ip by necropsic analysis; format: organism-based; parameters: dose 1-100 mg/kg, route intraperitoneal; settings: in vivo; in short: as §2

Chain of Sodium-dependent serotonin transporter (P31645 whole entry): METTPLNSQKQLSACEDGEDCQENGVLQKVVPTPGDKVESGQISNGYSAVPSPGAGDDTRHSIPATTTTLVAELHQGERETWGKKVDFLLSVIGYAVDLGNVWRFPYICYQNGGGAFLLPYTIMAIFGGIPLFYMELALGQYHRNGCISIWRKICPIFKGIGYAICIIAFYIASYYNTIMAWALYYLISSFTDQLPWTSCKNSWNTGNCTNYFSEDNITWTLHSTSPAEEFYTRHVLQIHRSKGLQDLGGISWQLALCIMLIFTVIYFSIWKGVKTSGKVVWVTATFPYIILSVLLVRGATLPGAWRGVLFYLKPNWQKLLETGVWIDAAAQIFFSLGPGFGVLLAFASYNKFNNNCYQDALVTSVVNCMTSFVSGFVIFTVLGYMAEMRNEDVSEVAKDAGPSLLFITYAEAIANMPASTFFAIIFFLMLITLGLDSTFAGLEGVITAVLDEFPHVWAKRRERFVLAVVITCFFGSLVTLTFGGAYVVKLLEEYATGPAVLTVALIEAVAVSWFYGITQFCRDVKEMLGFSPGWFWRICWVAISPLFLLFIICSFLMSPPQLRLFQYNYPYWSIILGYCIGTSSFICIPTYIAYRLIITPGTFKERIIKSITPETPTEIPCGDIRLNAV

SMILES	Ki ([1]; read-out: Ki)	Ratio (Homo sapiens)	IC50 (Myeloperoxidase [2]; read-out: IC50)	IC50 (Myeloperoxidase [3]; read-out: IC50)	further results
NCCCc1c[nH]c2ccc(C(=O)O)cc12	–	–	–	–	Ki ([1]; hek293): Not Active; IC50 (Myeloperoxidase [2]): Not Active; IC50 (Myeloperoxidase [3]): Not Active
NCCSCCc1c[nH]c2ccc(F)cc12	2.3 nM	0.6	–	–	–
CCNC(=O)CCCc1c[nH]c2ccc(F)cc12	–	–	243 nM	182 nM	–
N#CCCCc1c[nH]c2ccc(C(=O)O)cc12	–	–	–	–	Ki ([1]; hek293): Not Active; IC50 (Myeloperoxidase [2]): Not Active; IC50 (Myeloperoxidase [3]): Not Active
NCC(N)CCc1c[nH]c2ccc(F)cc12 (stereo not given)	12 nM	0.2	26 nM	60 nM	–
NCCCc1c[nH]c2c(F)cccc12	24 nM	1	26 nM	24 nM	–
CCCc1c[nH]c2ccc(F)cc12	–	–	> 100 nM	> 100 nM	Ki ([1]; hek293): Not Active
NCCc1c[nH]c2c(F)cccc12	29 nM	1	28 nM	29 nM	–
NC(=O)CCc1c[nH]c2ccc(F)cc12	–	–	34 nM	132 nM	–
CCSCCc1c[nH]c2ccc(F)cc12	–	–	> 100 nM	> 100 nM	Ki ([1]; hek293): Not Active
CCN(CCCc1c[nH]c2ccc(F)cc12)S(C)(=O)=O	12 nM	0.3	–	37 nM	–
N#CCCCc1c[nH]c2ccc(F)cc12	184 nM	2.9	72 nM	63 nM	–
NCCSCCc1c[nH]c2c(F)cccc12	24 nM	8	–	–	Activity (Rattus norvegicus [4]): Toxic; Activity (Rattus norvegicus [5]): Non-toxic; Activity (Rattus norvegicus [6]): Toxic; Activity (Rattus norvegicus [7]): Toxic; Activity (Rattus norvegicus [8]): Non-toxic
Fc1ccc2[nH]cc(CCCNCc3ccccc3)c2c1	53 nM	4.1	30 nM	13 nM	–
NCCSCCCc1c[nH]c2ccc(F)cc12	0.9 nM	0.02	–	35 nM	–
CCSCCCc1c[nH]c2ccc(F)cc12	–	–	> 100 nM	> 100 nM	Ki ([1]; hek293): Not Active

SMILES	Ki ([1]; read-out: Ki)	Ratio (Homo sapiens)	IC50 (Myeloperoxidase [2]; read-out: IC50)	IC50 (Myeloperoxidase [3]; read-out: IC50)	further results
NCCCCc1c[nH]c2ccc(C(=O)O)cc12	–	–	–	–	Ki ([1]; hek293): Not Active; IC50 (Myeloperoxidase [2]): Not Active; IC50 (Myeloperoxidase [3]): Not Active
N[C@@H](Cc1ccc(O)cc1)C(=O)O [TYROSINE]	–	–	–	–	IC50 (Myeloperoxidase [3]): Not Active
OCCNCCc1c[nH]c2ccc(F)cc12	10 nM	1	31 nM	10 nM	–
CCN(CCc1c[nH]c2ccc(F)cc12)S(C)(=O)=O	–	12	–	–	–
Fc1ccc2[nH]cc(CCCN3CCN(c4ccccc4)CC3)c2c1	36 nM	1.6	60 nM	22 nM	–
NCCCCc1c[nH]c2c(F)cccc12	8 nM	1.3	–	–	–
NC(=O)CCc1c[nH]c2c(F)cccc12	–	–	64 nM	271 nM	–
NC(=O)CCCc1c[nH]c2ccc(F)cc12	–	35	–	18 nM	Activity (Rattus norvegicus [9]): Non-toxic; Activity (Rattus norvegicus [10]): Non-toxic; Activity (Rattus norvegicus [11]): Toxic; Activity (Rattus norvegicus [12]): Non-toxic; Activity (Rattus norvegicus [13]): Toxic; Activity (Rattus norvegicus [14]): Non-toxic; Activity (Rattus norvegicus [15]): Non-toxic; Activity (Rattus norvegicus [16]): Non-toxic
N#CSCCCc1c[nH]c2ccc(F)cc12	–	42	–	–	–
NCCc1c[nH]c2ccccc12 [TRYPTAMINE]	–	–	–	770 nM	–
NCCc1c[nH]c2ccc(O)cc12 [SEROTONIN]	–	–	–	–	IC50 (Myeloperoxidase [3]): Not Active
NC(=O)CCCCc1c[nH]c2ccc(F)cc12	–	–	43 nM	39 nM	–
NC(=O)CCCCc1c[nH]c2c(F)cccc12	–	–	44 nM	34 nM	–
NCCSCCCc1c[nH]c2c(F)cccc12	539 nM	–	> 100 nM	> 100 nM	–
OCCNCCCc1c[nH]c2ccc(F)cc12	62 nM	6.2	43 nM	10 nM	–
